The test system of data set [1] is MDA-MB-231. The data set can be described thus: Cytotoxicity against human MDA-MB-231 cells assessed as reduction in cell viability incubated for 48 hrs by MTT assay. The data set is classed as functional, cell-based. Particulars: MDA-MB-231, 48 h. In outline:
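MTT assay in MDA-MB-231 cells grown in DMEM with 10% heat-inactivated FBS at 37 °C and 5% CO2. Cells were seeded at 8000 per well, left 24 h, then exposed for 48 h to 0–25 μM in DMEM with 2% FBS (final DMSO 0.1%). MTT (0.5 mg/mL) was added for 2 h, formazan was dissolved in DMSO and read at 570 nm. Runs were in triplicate and IC50 was derived from the curves.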
In general terms: Formazan colour is commonly taken as a measure of viable cells.

The target of data set [2] is DAT (sodium-dependent dopamine transporter) (Homo sapiens, UniProt Q01959). The data set can be described thus: Inhibition of DAT (unknown origin) at 10 uM relative to control. The procedure, abridged:
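Primary radioligand-binding screen by the NIMH Psychoactive Drug Screening Program. Each compound was tested at a final concentration of 10 μM in triplicate or quadruplicate, and % inhibition was recorded. Data are mean ± SEM of four independent experiments. Compounds reaching at least 50% antagonist activity went on to secondary dose-response assays.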

In data set [3] the target is Sodium-dependent dopamine transporter (Homo sapiens, UniProt Q01959). The data set can be described thus: Inhibition of DAT (unknown origin).
Sequence of Sodium-dependent dopamine transporter (Q01959 whole entry): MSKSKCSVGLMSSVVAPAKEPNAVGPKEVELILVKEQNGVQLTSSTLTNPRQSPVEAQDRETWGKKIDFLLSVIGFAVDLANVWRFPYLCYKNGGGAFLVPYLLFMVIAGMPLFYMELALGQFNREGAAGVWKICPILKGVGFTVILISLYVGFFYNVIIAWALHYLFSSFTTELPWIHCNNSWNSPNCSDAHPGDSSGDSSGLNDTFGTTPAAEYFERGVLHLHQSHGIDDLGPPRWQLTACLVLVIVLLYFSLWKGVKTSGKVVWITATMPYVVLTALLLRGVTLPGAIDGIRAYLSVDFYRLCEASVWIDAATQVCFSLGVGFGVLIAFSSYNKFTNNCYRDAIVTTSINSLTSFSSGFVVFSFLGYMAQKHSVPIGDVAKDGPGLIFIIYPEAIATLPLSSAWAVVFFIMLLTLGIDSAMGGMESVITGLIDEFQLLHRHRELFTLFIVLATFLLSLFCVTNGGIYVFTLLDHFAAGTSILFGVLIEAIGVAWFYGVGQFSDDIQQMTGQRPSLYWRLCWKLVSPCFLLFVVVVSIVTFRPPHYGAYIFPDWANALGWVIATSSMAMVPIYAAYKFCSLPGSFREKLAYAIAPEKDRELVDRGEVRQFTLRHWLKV

Sequence of DAT (sodium-dependent dopamine transporter) (Q01959 whole entry): as above

What is called IC50 is the concentration that gives 50% inhibition. As for `O=C(NCCCCC(c1ccc(F)cc1)c1ccc(F)cc1)Nc1ccc([N+](=O)[O-])c(Cl)c1`, the IC50 in data set [1] was 3.47 µM.
By inhibition is commonly meant the relative decrease from the control value, in per cent. The Ki is the dissociation constant of the complex between target and ligand, obtained from inhibition or displacement. The compound `CC(=O)Nc1cc(NC(=O)NCCCCC(c2ccc(F)cc2)c2ccc(F)cc2)ccc1Cl` had an inhibition at 10 µM in data set [2] of 76%. In data set [3], this compound displayed an inhibitory constant (Ki) of 0.609 µM. The half-inhibitory concentration (IC50) in data set [1] was found to be 9.12 µM.
For the compound `Cc1ccc(NC(=O)NCCCCC(c2ccc(F)cc2)c2ccc(F)cc2)cc1C`, the inhibition at 10 µM in data set [2] was 79%. Also, in data set [3], the Ki came to 0.08 µM. The concentration for half-maximal inhibition (IC50) in data set [1] was greater than 20 µM.
The matching figures for `COc1ccc(C(CCCCNC(=O)Nc2ccc(Cl)c(C(F)(F)F)c2)c2ccc(OC)cc2)cc1`: 75%, 0.04 µM and 3.3 µM.
As for `O=C(NCCCCCc1ccc(F)cc1)Nc1ccc(Cl)c(C(F)(F)F)c1`, in data set [1], the IC50 was determined as 5.44 µM.
Regarding `Nc1ccc(C(CCCCNC(=O)Nc2ccc(Cl)c(C(F)(F)F)c2)c2ccc(N)cc2)cc1`, the half-inhibitory concentration (IC50) in data set [1] came to 12.2 µM.
On to `O=C(Nc1ccc(Cl)c(C(F)(F)F)c1)N1CCC(CC(c2ccc(F)cc2)c2ccc(F)cc2)CC1`, for which the inhibition at 10 µM in data set [2] is 24%. Further, in data set [1], the IC50 was 4.84 µM.
With `OC1(c2ccc(Cl)c(C(F)(F)F)c2)CCN(CCCC(c2ccc(F)cc2)c2ccc(F)cc2)CC1` [PENFLURIDOL], the concentration for half-maximal inhibition (IC50) in data set [1] was 2.3 µM.
Turning to `CC(=O)Nc1ccc(NC(=O)NCCCCC(c2ccc(F)cc2)c2ccc(F)cc2)cc1`, in data set [1], the IC50 is greater than 20 µM.
For `O=C(NCCCCN(c1ccc(F)cc1)c1ccc(F)cc1)Nc1ccc(I)cc1`, the half-maximal inhibitory concentration (IC50) in data set [1] is greater than 20 µM.
Regarding `COc1ccc(C(CCCCNC(=O)Nc2ccc(Cl)c([N+](=O)[O-])c2)c2ccc(OC)cc2)cc1`, in data set [2], at 10 µM the inhibition was 64%. The Ki in data set [3] came to 0.144 µM. Also, the 50% inhibitory concentration (IC50) in data set [1] was determined as 3.99 µM.
For the compound `O=C(OCCCC(c1ccc(F)cc1)c1ccc(F)cc1)c1cc(Cl)c(OCc2ccccc2)c(Cl)c1`, the IC50 in data set [1] was greater than 20 µM.
`O=C(NCCCCC(c1ccc(F)cc1)c1ccc(F)cc1)Nc1ccc(C(=O)O)c(C(F)(F)F)c1`: the IC50 in data set [1] was greater than 20 µM.
For the compound `O=C(NCCCCC(c1ccc(F)cc1)c1ccc(F)cc1)Nc1ccc(C(F)(F)F)cc1`, in data set [1], the IC50 is 2.78 µM.
`O=C(NCCCCN(c1ccc(F)cc1)c1ccc(F)cc1)Nc1ccc(Cl)cc1` yielded an inhibition at 10 µM in data set [2] of 68%. In data set [3], this compound displayed an inhibitory constant (Ki) of 0.405 µM. Also, in data set [1], the 50% inhibitory concentration (IC50) was greater than 20 µM.
The compound `O=C(Nc1ccc(Cl)c(C(F)(F)F)c1)OCCCCC(c1ccc(F)cc1)c1ccc(F)cc1` displayed an inhibition at 10 µM in data set [2] of 49%. In data set [1], the half-inhibitory concentration (IC50) came to 4.58 µM.
`O=C(NCCCC(c1ccc(F)cc1)c1ccc(F)cc1)Nc1ccc(Cl)c(C(F)(F)F)c1` registered an inhibition at 10 µM in data set [2] of 86%. Besides, in data set [3], the inhibitory constant (Ki) amounted to 0.141 µM. The 50% inhibitory concentration (IC50) in data set [1] was 3.5 µM.
In the case of `O=C(NCCCCC(c1ccc(F)cc1)c1ccc(F)cc1)Nc1ccc([N+](=O)[O-])cc1`, the IC50 in data set [1] is 6.47 µM.
In the case of `O=C(NCCCCC(c1ccc(OC(F)(F)F)cc1)c1ccc(OC(F)(F)F)cc1)Nc1ccc(Cl)c(C(F)(F)F)c1`, the half-maximal inhibitory concentration (IC50) in data set [1] was found to be 1.69 µM.
In turn, `CN(CCCCC(c1ccc(F)cc1)c1ccc(F)cc1)C(=O)Nc1ccc(Cl)c(C(F)(F)F)c1` showed an inhibition at 10 µM in data set [2] of 73%. This compound displayed a Ki in data set [3] of 0.998 µM. The IC50 in data set [1] was 6.02 µM.
For `O=C(NCCCCC(c1ccc(F)cc1)c1ccc(F)cc1)Nc1cccc(Cl)c1`, the concentration for half-maximal inhibition (IC50) in data set [1] came to 5.07 µM.
On the same count and under the same terms, the value for `O=C(NCCCCC(c1ccccc1)c1ccccc1)Nc1ccc(Cl)c(C(F)(F)F)c1` was 5.72 µM.
Turning to `CN(CCCCC(c1ccc(F)cc1)c1ccc(F)cc1)C(=O)N(C)c1ccc(Cl)c(C(F)(F)F)c1`, in data set [2], testing at 10 µM gave an inhibition of 26%. Also, the IC50 in data set [1] was greater than 20 µM.
Regarding `Fc1ccc(C(CCCCN(c2ccc(F)cc2)c2ccc(F)cc2)c2ccc(F)cc2)cc1`, in data set [1], the IC50 is greater than 20 µM.
As for `Cc1ccc(NC(=O)NCCCCN(c2ccc(F)cc2)c2ccc(F)cc2)cc1C`, in data set [1], the IC50 was greater than 20 µM.
Regarding `Nc1ccc(NC(=O)NCCCCC(c2ccc(F)cc2)c2ccc(F)cc2)cc1`, in data set [1], the IC50 was greater than 20 µM.
Turning to `O=C(NCCCCC(c1ccc(F)cc1)c1ccc(F)cc1)Nc1ccc(Br)cc1I`, the IC50 in data set [1] is greater than 20 µM.
Same read-out and setting: for `O=S(=O)(c1ccc(Cl)c(C(F)(F)F)c1)N1CCN(CCCCC(c2ccc(F)cc2)c2ccc(F)cc2)CC1` the value was greater than 20 µM; for `Fc1ccc(C(CCCCOCc2ccc(Oc3ccc(Cl)cc3)cc2)c2ccc(F)cc2)cc1`, greater than 20 µM.
As to `O=C(Nc1ccc(Cl)c(C(F)(F)F)c1)N1CCC(C(c2ccc(F)cc2)c2ccc(F)cc2)CC1`, in data set [2], the inhibition at 10 µM was determined as 52%. Further, the Ki in data set [3] came to 1.59 µM. The IC50 in data set [1] stood at 11.4 µM.
In the case of `Fc1ccc(C(CCCCNC(=S)Nc2ccc(Cl)c(C(F)(F)F)c2)c2ccc(F)cc2)cc1`, the 50% inhibitory concentration (IC50) in data set [1] amounted to 3.66 µM.
With `O=C(NCCCCC(c1ccc(F)cc1)c1ccc(F)cc1)Nc1ccc(Cl)c([N+](=O)[O-])c1`, the half-maximal inhibitory concentration (IC50) in data set [1] stood at 4.06 µM.
On to `Nc1cc(NC(=O)NCCCCC(c2ccc(F)cc2)c2ccc(F)cc2)ccc1Cl`, for which the 50% inhibitory concentration (IC50) in data set [1] turned out to be 9.24 µM.
`Cc1cc(Cl)ccc1NC(=O)NCCCCC(c1ccc(F)cc1)c1ccc(F)cc1` came in with an inhibition at 10 µM in data set [2] of 58%. Moreover, the affinity in data set [3], expressed as Ki, was 0.118 µM. For the same compound, in data set [1], the IC50 is greater than 20 µM.
As for `O=C(NCCCCC(c1ccc(F)cc1)c1ccc(F)cc1)Nc1ccc(Cl)cc1C(F)(F)F`, in data set [2], the inhibition at 10 µM is 20%. Further, the IC50 in data set [1] was greater than 20 µM.
For the compound `COC(=O)c1ccc(NC(=O)NCCCCC(c2ccc(F)cc2)c2ccc(F)cc2)cc1C(F)(F)F`, the half-maximal inhibitory concentration (IC50) in data set [1] turned out to be 4.43 µM.
As to `O=C(Nc1ccc(Cl)c(C(F)(F)F)c1)N1CCC(=C(c2ccc(F)cc2)c2ccc(F)cc2)CC1`, the IC50 in data set [1] turned out to be 5.65 µM.
Turning to `O=C(CCCCC(c1ccc(F)cc1)c1ccc(F)cc1)Nc1ccc(Cl)c(C(F)(F)F)c1`, the inhibition at 10 µM in data set [2] was 33%. Besides, the IC50 in data set [1] was found to be 11.4 µM.
Regarding `Cc1ccc(NC(=O)NCCCCC(c2ccc(F)cc2)c2ccc(F)cc2)cc1`, the half-maximal inhibitory concentration (IC50) in data set [1] was greater than 20 µM.
In turn, `Cc1ccc(C(CCCCNC(=O)Nc2ccc(Cl)c(C(F)(F)F)c2)c2ccc(C)cc2)cc1` displayed an inhibition at 10 µM in data set [2] of 38%. Besides, the IC50 in data set [1] turned out to be 2.51 µM.
For the compound `O=C(NCCCCC(c1ccc(F)cc1)c1ccc(F)cc1)Nc1cccc(C(F)(F)F)c1`, the IC50 in data set [1] came to 3.38 µM.
With `O=C(NCCCCCC(c1ccc(F)cc1)c1ccc(F)cc1)Nc1ccc(Cl)c(C(F)(F)F)c1`, testing at 10 µM in data set [2] gave an inhibition of 77%. In data set [3], this compound came in with an inhibition constant Ki of 0.399 µM. In addition, the IC50 in data set [1] came out at 2.57 µM.
In the case of `O=C(NCCCCN(c1ccc(F)cc1)c1ccc(F)cc1)Nc1ccc(Br)cc1I`, in data set [1], the 50% inhibitory concentration (IC50) is greater than 20 µM.
As for `O=C(NCCCCC(c1ccc(F)cc1)c1ccc(F)cc1)Nc1ccc(I)cc1`, the inhibition at 10 µM in data set [2] is 24%. The IC50 in data set [1] was 11.8 µM.
As to `O=C(NCCCCC(c1ccc(F)cc1)c1ccc(F)cc1)c1ccc(Cl)c(C(F)(F)F)c1`, the inhibition at 10 µM in data set [2] turned out to be 51%. Further, the affinity in data set [3], expressed as Ki, was 0.603 µM. Also, the concentration for half-maximal inhibition (IC50) in data set [1] stood at 11.7 µM.
Regarding `CC(=O)Nc1ccc(C(CCCCNC(=O)Nc2ccc(Cl)c(C(F)(F)F)c2)c2ccc(NC(C)=O)cc2)cc1`, the IC50 in data set [1] was greater than 20 µM.
Consider `O=C(NCCCCC(c1ccc([N+](=O)[O-])cc1)c1ccc([N+](=O)[O-])cc1)Nc1ccc(Cl)c(C(F)(F)F)c1`, for which, in data set [1], the IC50 stood at 1.23 µM.
`Fc1ccc(C(CCCCOC2COC(c3ccccc3)OC2)c2ccc(F)cc2)cc1` (centres undefined): the IC50 in data set [1] was greater than 20 µM.
Regarding `O=C(NCCCCC(c1ccc(F)cc1)c1ccc(F)cc1)Nc1cccc([N+](=O)[O-])c1`, the IC50 in data set [1] was found to be 3.79 µM.
In the case of `Cc1cccc(NC(=O)NCCCCC(c2ccc(F)cc2)c2ccc(F)cc2)c1`, the IC50 in data set [1] is greater than 20 µM.
